Compounds with a hit are over-represented: about 3% of the library has one in this group of screens.
Exocytosis inh = blocks lytic granule exocytosis. TALL-104 LAMP-1 surface exposure, flow cytometry; cells stimulated with thapsigargin and PMA. inhibition, % at 10 µM. 360,000 tested, 0.66% active;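 active means inhibition above about 55%, limit read from the data; inconclusive means no clear call, values can overlap the other calls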
SENP1 inh = SENP1 (human) catalytic domain inhibition. 360,000 tested, 0.21% active. Q9P0U3. inhibition, % at 10 µM. recombinant SENP1 catalytic domain, CyPet-SUMO1-YPet FRET cleavage;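 active means inhibition at least 30% at 10 µM, raw YFP signal under a set limit, fluorescence ratio 0.5 to 1.5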
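Test system: human SENP1 catalytic domain; medium: Tris pH 8 buffer plus EDTA, NaCl, BME, BSA, NP40, catalase; incubation: 50 min reaction at room temperature; technique: FRET, CFP and YFP emission; controls: no-enzyme low control and enzyme-plus-DMSO high control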
Myeloid diff 2 = myeloid differentiation induction; ER-HoxA9 myeloid progenitors, lysozyme-GFP differentiation, flow cytometry; calls only at 10 µM; 360,000 tested, 1% active; AID 624256;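 active means normalized GFP-positive differentiation at or above the plate's own cutoff, the solvent-only control mean plus 3 SD; inconclusive means no clear call, values can overlap the other calls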;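 further: cells exposed to compound for four days before flow analysis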
HNF4A DNA FP = change in binding of human HNF4 alpha to DNA. 360,000 tested, 0.3% active. P41235. activity change, % at 10 µM. AID 1224865. HNF4a-FITC DNA binding, fluorescence polarization, 1 h; in the data active means activity change above about 30%, passing the limit was not always enough
DSG3 Ab inh = human desmoglein-3 autoantibody binding inhibition | P32926 | DSG3-coupled beads, scFv-anti-DSG3-GFP binding, flow cytometry; hits give low values | binding (percent of control), % at 10 µM | 310,000 tested, 0.48% active | AID 588358;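 active means binding more than 3 SD below its plate's average and above zero; inconclusive means below that plate limit but binding exactly zero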;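 further: hits lower antibody fragment binding to DSG3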
Target sequence (P32926 whole entry, looked up, the tested form may be a part): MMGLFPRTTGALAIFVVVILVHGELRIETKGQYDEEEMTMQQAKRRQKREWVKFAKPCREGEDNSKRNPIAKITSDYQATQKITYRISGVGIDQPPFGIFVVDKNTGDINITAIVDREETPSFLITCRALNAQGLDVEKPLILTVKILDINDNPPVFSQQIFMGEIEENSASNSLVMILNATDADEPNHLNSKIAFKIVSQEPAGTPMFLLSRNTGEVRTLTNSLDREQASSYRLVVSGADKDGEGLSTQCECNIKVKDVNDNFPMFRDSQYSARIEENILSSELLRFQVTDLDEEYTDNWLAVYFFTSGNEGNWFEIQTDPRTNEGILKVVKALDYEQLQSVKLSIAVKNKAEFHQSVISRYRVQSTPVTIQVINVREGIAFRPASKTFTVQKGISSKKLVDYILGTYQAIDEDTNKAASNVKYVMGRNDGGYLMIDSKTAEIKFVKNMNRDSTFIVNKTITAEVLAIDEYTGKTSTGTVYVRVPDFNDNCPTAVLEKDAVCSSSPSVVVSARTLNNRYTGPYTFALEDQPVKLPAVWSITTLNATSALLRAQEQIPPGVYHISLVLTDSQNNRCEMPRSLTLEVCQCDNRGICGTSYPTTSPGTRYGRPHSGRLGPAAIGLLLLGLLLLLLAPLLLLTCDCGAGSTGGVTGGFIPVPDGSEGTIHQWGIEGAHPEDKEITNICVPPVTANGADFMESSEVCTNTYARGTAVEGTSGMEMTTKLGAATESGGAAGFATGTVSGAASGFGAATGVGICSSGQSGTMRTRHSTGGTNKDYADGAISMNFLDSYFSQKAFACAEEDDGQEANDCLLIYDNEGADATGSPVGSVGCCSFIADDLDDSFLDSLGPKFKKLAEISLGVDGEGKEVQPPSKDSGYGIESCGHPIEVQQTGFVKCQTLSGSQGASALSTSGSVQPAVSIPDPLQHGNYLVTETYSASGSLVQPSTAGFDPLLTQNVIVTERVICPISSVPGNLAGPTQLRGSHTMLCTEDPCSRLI
H9c2 protect = myocardial damage modulation in H9c2 cells | 360,000 tested, 0.63% active | AID 588492 | protection from H2O2 cell death, % at 20 µM | H9c2 cardiomyocytes, H2O2 injury protection, ATPLite, 2 h;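 active means compounds giving at least 50% protection of heart cells from peroxide-induced death in the single-dose screen, raw or plate-pattern-corrected value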
HNF4A confirm = change in binding of human HNF4 alpha to DNA, retest; shares compounds with HNF4A DNA FP; HNF4A-FITC DNA binding, fluorescence polarization, 1 h; activity change, % at 12.5 µM; 210 tested, 99% active; call rule not given here
A number is an active result; - = inactive; ? = inconclusive; . = no result shown; + = active, no number.

SMILES | Exocytosis inh | SENP1 inh | Myeloid diff 2 | HNF4A DNA FP | DSG3 Ab inh | H9c2 protect | HNF4A confirm
COc1ccc(OC)c(N(C(=O)c2ccco2)C(C(=O)NC2CCCC2)c2ccc(N3CCOCC3)cc2)c1 (centres undefined) | - | - | - | - | . | - | .
O=C(Cc1ccccc1)Nc1ccccc1C(=O)N1CCN(c2ccccc2)CC1 | - | - | - | - | - | - | .
Cc1ccc([N+](=O)[O-])cc1S(=O)(=O)Nc1ccc(N2CCOCC2)cc1 | - | - | - | - | - | - | .
N#Cc1c(Nc2cccc(F)c2)sc2c(O)cc(=O)[nH]c12 | - | - | - | 44 | . | - | 52
COC(=O)c1cnc(SCc2ccc([N+](=O)[O-])cc2)n1C | - | - | - | - | - | - | .
Cc1ccc(C=Nc2ccccc2C(N)=O)o1 | - | - | - | - | - | - | .
CCOc1ccc2cc(/C=C/C(=O)c3ccco3)c(Cl)nc2c1 | - | - | + | 34 | - | - | 36
CCCN(C)C[C@@H]1OCc2cnnn2CCCC(=O)N([C@H](C)CO)C[C@H]1C | - | - | - | - | - | - | .
CCN1CCc2c(sc(NC(=O)c3ccc4ccccc4c3)c2C(N)=O)C1 | - | - | ? | 38 | . | - | 65
COc1ccc(NC(=O)c2ccc(NC(=O)CN(C)CC(=O)Nc3c(C)cccc3C)cc2)cc1 | - | - | - | - | - | - | .
C=CCCC(=O)N1C[C@H]2CON(C)[C@H]2C[C@H]1c1ccc(N2CCCCC2)cc1 | - | - | - | 43 | . | - | 45
O=C(N/N=C/c1ccc(-c2ccc([N+](=O)[O-])cc2)o1)[C@H]1C[C@@H]1c1ccccc1 | 62 | - | - | 65 | - | - | 74
Cc1cccc(NC(=S)NC2CCCC2)n1 | - | - | - | - | - | - | .
Cc1ccc(/C=C2/Sc3ccc(C(=O)NCc4ccccn4)cc3NC2=O)cc1 | - | - | - | 72 | - | - | 58
CCCCN1C(=O)/C(=C2/Sc3ccccc3N2C)S/C1=N\c1ncn[nH]1 | - | - | - | 46 | - | - | 75
COc1ccc(NC(=O)Nc2ccccc2C)c(OC)c1 | - | - | - | - | - | - | .
Cc1ccc(-c2nc(NC(=O)CSc3cc(C)c4ccccc4n3)ns2)cc1 | - | - | - | 162 | -0.3 | - | 94
O=C(Cn1ncc2c(=O)oc3ccccc3c21)NC1CC1 | - | - | - | - | - | - | .
S=C(c1cn(Cc2ccccc2)c2ccccc12)N1CCOCC1 | - | - | - | - | - | - | .
COc1cccc(-c2cc(C(=O)N/N=C/c3ccco3)c3ccccc3n2)c1 | - | - | - | - | . | - | .
CCS(=O)(=O)N1N=C(c2ccccc2)CC1c1ccc2nccnc2c1 (centres undefined) | - | - | - | 53 | - | - | 75
CCOc1ccc(CNC(=O)CCn2c(=O)oc3ccccc32)cc1OC | - | - | - | - | - | - | .
COc1cc2c3nnc(-c4ccccc4)c-3cn(Cc3ccc(F)cc3)c2cc1OC | - | - | - | - | - | - | .
COc1ccc(C2NN=C(c3c[nH]c4ccccc34)C2O)cc1 (centres undefined) | - | - | - | 57 | - | - | 89
COc1cc([C@@H]2[C@H]3CNCC=C3C(C#N)=C(N)C2(C#N)C#N)ccc1OC(C)C | - | - | + | 48 | - | - | 56
SMILES | Exocytosis inh | SENP1 inh | Myeloid diff 2 | HNF4A DNA FP | DSG3 Ab inh | H9c2 protect | HNF4A confirm
CC(=O)c1c(O)c(C)c(O)c2c1OC1=CC(=O)C(C(C)=O)C(=O)[C@@]12C (some centres undefined) | - | - | - | 65 | - | - | 57
Fc1ccc(/C=C/c2nnc(-c3cccs3)o2)cc1 | - | - | - | - | - | - | .
COc1ccc(/C=C2/SC(c3ccc(C)cc3)=NC2=O)cc1OC | - | - | - | - | - | - | .
COC(=O)c1sc2ccccc2c1-n1cccc1C(=O)C(=O)Nc1ccc(OC)cc1 | - | - | - | - | . | - | .
O=C(Nc1ccc2c(c1)OCCO2)C1C(=O)Nc2ccccc2C(=O)N1C1CCCCC1 (centres undefined) | - | - | - | - | . | . | .
O=C(Nc1ccc(S(=O)(=O)Nc2nccs2)cc1)c1ccc(N2C(=O)c3ccccc3C2=O)cc1 | - | - | - | 53 | - | - | 66
Cc1cccc(-c2noc(CNC(=O)c3ccoc3C)n2)c1 | - | - | + | 50 | - | - | 32
O=C(Nc1nnc([C@@H]2C[C@H](O)[C@@H](CO)O2)s1)Nc1ccc(F)cc1F | - | - | - | - | . | - | .
CCOc1ccc(CC(=O)Nc2nccs2)cc1OCC | - | - | - | - | - | - | .
COc1ccc(CC(=O)Nc2ccc(-c3nnc(-c4ccccc4)o3)cc2)cc1OC | - | - | - | 36 | - | - | 73
CCOC(=O)c1c(C)[nH]c(C(=O)COC(=O)/C=C/c2ccc3c(c2)OCO3)c1C | - | - | - | - | - | - | .
CN(C)c1ccc(/C=C(\C#N)C(=O)OCC(=O)N(C)C2CCS(=O)(=O)C2)cc1 (centres undefined) | - | - | - | 42 | . | - | 75
Nc1cc2c(cc1Cl)-c1ccc([N+](=O)[O-])cc1C2=NO | - | - | . | 51 | - | - | 52
COc1cc(C(=O)N2CCN(C)C(C)C2)ccc1OC1CCN(C(C)=O)CC1 (centres undefined) | - | - | - | - | - | - | .
COc1cc(/C=C2/C(=O)N(C)C(=S)N2C)ccc1OCc1cccc(F)c1 | - | - | . | 36 | - | - | 50
COc1ccc(OCC(=O)Nc2ccc(N3CCN(C(=O)c4ccco4)CC3)cc2)cc1 | - | - | - | - | - | - | .
CCN(CC)C(=O)CSC(Nc1ccc(F)cc1)=C(C#N)C#N | - | - | - | 37 | - | - | 62
COc1cc(/C=N/c2oc(C)c(C)c2C#N)cc(Br)c1O | - | - | - | 60 | - | - | 78
CCOCCCNC(=O)/C(C#N)=C/c1cc(OC)c(O)c([N+](=O)[O-])c1 | - | - | - | - | - | - | .
CCN(C(=O)COC(=O)/C(C#N)=C/c1ccc(N(C)C)cc1)C1CCS(=O)(=O)C1 (centres undefined) | - | - | - | 46 | - | - | 71
CN(Cc1ccccc1)S(=O)(=O)c1ccc2[nH]c(=O)ccc2c1 | - | - | - | - | - | - | .
CN(C)c1ccc(/C=N/NC(=O)c2cc(-c3ccc4c(c3)OCO4)n[nH]2)cc1 | - | - | - | 47 | . | - | 59

Bioassay records deposited in PubChem by several laboratories.
